Source: ChEMBL document CHEMBL1152434, “Probing the fibrate binding specificity of rat liver fatty acid binding protein” (J Med Chem, 2009)
Calls of active or inactive are those of the source. No cut-off for these calls is given here.

Key:
[1] = molecular target: T1, Fatty acid-binding protein, liver (Rattus norvegicus) (UniProt P02692); test: Binding affinity to rat recombinant L-FABP high affinity site expressed in Escherichia coli BL21(DE3) assessed as occupancy at a drug-protein molar ratio of 3:1 by NMR chemical shift perturbation method
T1 sequence (whole entry): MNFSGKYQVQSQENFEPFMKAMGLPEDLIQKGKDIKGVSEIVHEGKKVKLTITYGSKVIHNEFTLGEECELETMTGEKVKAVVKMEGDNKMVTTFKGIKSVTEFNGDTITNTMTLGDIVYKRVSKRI

[2] = molecular target: T1, Fatty acid-binding protein, liver (Rattus norvegicus); test: Binding affinity to rat recombinant L-FABP low affinity site expressed in Escherichia coli BL21(DE3) assessed as occupancy at a drug-protein molar ratio of 3:1 by NMR chemical shift perturbation method
[3] = molecular target: T2, Fatty acid-binding protein, liver (Rattus norvegicus, UniProt P02692); test: Binding affinity to rat recombinant L-FABP high affinity site expressed in Escherichia coli BL21(DE3) at 15 deg C by fluorimetric assay
T2 sequence (P02692 whole entry): T1 sequence (whole entry)
Method in brief: (§1)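 Steady-state ANS displacement: the fluorescent cavity probe 1-anilino-8-naphthalene sulfonic acid is bound to recombinant rat L-FABP (15N/13C-labelled, purified from E. coli). Fibrates in DMSO are titrated directly into the protein. The fall in ANS fluorescence is plotted against free ligand. A two-site competition nonlinear fit gives EC50, converted to Ki for each site.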

[4] = molecular target: T2, Fatty acid-binding protein, liver; test: Binding affinity to rat recombinant L-FABP high affinity site expressed in Escherichia coli BL21(DE3) at 20 deg C by fluorimetric assay; method in brief: as §1
[5] = molecular target: T2, Fatty acid-binding protein, liver; test: Binding affinity to rat recombinant L-FABP high affinity site expressed in Escherichia coli BL21(DE3) at 5 deg C by fluorimetric assay; method in brief: as §1
[6] = molecular target: T2, Fatty acid-binding protein, liver; test: Binding affinity to rat recombinant L-FABP high affinity site expressed in Escherichia coli BL21(DE3) at 30 deg C by fluorimetric assay; method in brief: as §1
[7] = molecular target: T2, Fatty acid-binding protein, liver; test: Binding affinity to rat recombinant L-FABP high affinity site expressed in Escherichia coli BL21(DE3) at 42 deg C by fluorimetric assay; method in brief: as §1
[8] = molecular target: T2, Fatty acid-binding protein, liver; test: Binding affinity to rat recombinant L-FABP high affinity site expressed in Escherichia coli BL21(DE3) at 37 deg C by fluorimetric assay; method in brief: as §1
[9] = molecular target: T2, Fatty acid-binding protein, liver; test: Binding affinity to rat recombinant L-FABP high affinity site expressed in Escherichia coli BL21(DE3) at 10 deg C by fluorimetric assay; method in brief: as §1
[10] = molecular target: T2, Fatty acid-binding protein, liver; test: Binding affinity to rat recombinant L-FABP high affinity site expressed in Escherichia coli BL21(DE3) at 25 deg C by fluorimetric assay; method in brief: as §1
[11] = molecular target: T2, Fatty acid-binding protein, liver; test: Binding affinity to rat recombinant L-FABP low affinity site expressed in Escherichia coli BL21(DE3) at 5 deg C by fluorimetric assay; method in brief: as §1
[12] = molecular target: T2, Fatty acid-binding protein, liver; test: Binding affinity to rat recombinant L-FABP low affinity site expressed in Escherichia coli BL21(DE3) at 10 deg C by fluorimetric assay; method in brief: as §1
[13] = molecular target: T2, Fatty acid-binding protein, liver; test: Binding affinity to rat recombinant L-FABP low affinity site expressed in Escherichia coli BL21(DE3) at 30 deg C by fluorimetric assay; method in brief: as §1
[14] = molecular target: T2, Fatty acid-binding protein, liver; test: Binding affinity to rat recombinant L-FABP low affinity site expressed in Escherichia coli BL21(DE3) at 37 deg C by fluorimetric assay; method in brief: as §1
[15] = molecular target: T2, Fatty acid-binding protein, liver; test: Binding affinity to rat recombinant L-FABP low affinity site expressed in Escherichia coli BL21(DE3) at 25 deg C by fluorimetric assay; method in brief: as §1
[16] = molecular target: T2, Fatty acid-binding protein, liver; test: Binding affinity to rat recombinant L-FABP low affinity site expressed in Escherichia coli BL21(DE3) at 20 deg C by fluorimetric assay; method in brief: as §1
[17] = molecular target: T2, Fatty acid-binding protein, liver; test: Binding affinity to rat recombinant L-FABP low affinity site expressed in Escherichia coli BL21(DE3) at 42 deg C by fluorimetric assay; method in brief: as §1
[18] = molecular target: T2, Fatty acid-binding protein, liver; test: Binding affinity to rat recombinant L-FABP low affinity site expressed in Escherichia coli BL21(DE3) at 15 deg C by fluorimetric assay; method in brief: as §1

Structure (SMILES)	Activity [1]	Activity [2]	Kd [3] [nM]	Kd [4] [nM]	Kd [5] [nM]	Kd [6] [nM]	Kd [7] [nM]	Kd [8] [nM]	Kd [9] [nM]	Kd [10] [nM]	Kd [11] [nM]	Kd [12] [nM]	Kd [13] [nM]	Kd [14] [nM]	Kd [15] [nM]	Kd [16] [nM]	Kd [17] [nM]	Kd [18] [nM]
CC(C)(Oc1ccc(CCNC(=O)c2ccc(Cl)cc2)cc1)C(=O)O	inactive	93%	–	–	–	–	–	–	–	–	–	–	–	–	–	–	–	–
CC(C)OC(=O)C(C)(C)Oc1ccc(C(=O)c2ccc(Cl)cc2)cc1 [FENOFIBRATE]	100%	100%	24	27	18	41	–	62	23	32	130	150	270	320	250	200	360	160
CC(C)(Oc1ccc(C(=O)c2ccc(Cl)cc2)cc1)C(=O)O [FENOFIBRIC ACID]	100%	96%	160	220	94	360	–	420	100	340	18000	19000	27000	28000	24000	23000	29000	20000

Further lines, results first:

Activity [1]	Activity [2]	Kd [3] [nM]	Kd [4] [nM]	Kd [5] [nM]	Kd [6] [nM]	Kd [7] [nM]	Kd [8] [nM]	Kd [9] [nM]	Kd [10] [nM]	Kd [11] [nM]	Kd [12] [nM]	Kd [13] [nM]	Kd [14] [nM]	Kd [15] [nM]	Kd [16] [nM]	Kd [17] [nM]	Kd [18] [nM]	Structure (SMILES)
100%	85%	–	–	–	–	–	–	–	–	–	–	–	–	–	–	–	–	CC(C)(Oc1ccc(C2CC2(Cl)Cl)cc1)C(=O)O (stereo not given)
100%	79%	–	–	–	–	–	–	–	–	–	–	–	–	–	–	–	–	Cc1ccc(C)c(OCCCC(C)(C)C(=O)O)c1
99%	inactive	7300	7800	6000	9600	12000	11000	6700	8900	–	–	–	–	–	–	–	–	CCOC(=O)C(C)(C)Oc1ccc(Cl)cc1 [CLOFIBRATE]
